Columns and labels:
Assay type in all cases: functional
[1] = system: K562; assay: Growth inhibition of human K562 cells at 10 uM after 48 hrs by coulter counter analysis; settings: K562, 48 h, read-out: GI
Summary of the method: (§1)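 Single-dose NCI 60-line panel screen of test compounds. Cells grown in RPMI 1640 with 10% FBS. Compounds dissolved in DMSO, then diluted in phosphate buffer saline (final DMSO below 1%). Wells run in duplicate at 6 × 10⁴ cells/ml. Controls held PBS and DMSO at matching dilutions. Incubation 48 h at 37 °C under humidified 5% CO2. Cells diluted tenfold in saline and counted by Coulter counter. Percent growth inhibition taken from mean-graph of treated-cell growth.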

[2] = system: SW-620; assay: Growth inhibition of human SW620 cells at 10 uM after 48 hrs by coulter counter analysis; settings: SW-620, 48 h, read-out: GI
Summary of the method: (§2)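 Single-dose screen in the NCI 60 cell line panel. Cells grown in RPMI 1640 with 10% FBS. Compounds dissolved in DMSO and diluted in phosphate buffered saline, final DMSO under 1%. Duplicate wells seeded from culture at 6 × 10⁴ cells/ml. Incubated 48 h at 37 °C, humidified, 5% CO2. Cells diluted tenfold in saline and Coulter-counted. Percent growth inhibition computed against PBS/DMSO controls.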

[3] = system: ACHN; assay: Growth inhibition of human ACHN cells at 10 uM after 48 hrs by coulter counter analysis; settings: read-out: GI; summary of the method: as §1
[4] = system: RPMI-8226; assay: Growth inhibition of human RPMI8226 cells at 10 uM after 48 hrs by coulter counter analysis; settings: RPMI-8226, 48 h, read-out: GI; summary of the method: as §1
[5] = system: UACC-62; assay: Growth inhibition of human UACC62 cells at 10 uM after 48 hrs by coulter counter analysis; settings: UACC-62, 48 h, read-out: GI; summary of the method: as §2
[6] = system: RXF 393; assay: Growth inhibition of human RXF393 cells at 10 uM after 48 hrs by coulter counter analysis; settings: RXF 393, 48 h, read-out: GI; summary of the method: as §1
[7] = system: UO-31; assay: Growth inhibition of human UO31 cells at 10 uM after 48 hrs by coulter counter analysis; settings: UO-31, 48 h, read-out: GI; summary of the method: as §2
[8] = system: NCI-H23; assay: Growth inhibition of human NCI-H23 cells at 10 uM after 48 hrs by coulter counter analysis; settings: NCI-H23, 48 h, read-out: GI; summary of the method: as §1
[9] = system: HCT-15; assay: Growth inhibition of human HCT15 cells at 10 uM after 48 hrs by coulter counter analysis; settings: HCT-15, 48 h, read-out: GI; summary of the method: as §1
[10] = system: T47D; assay: Growth inhibition of human T47D cells at 10 uM after 48 hrs by coulter counter analysis; settings: read-out: GI; summary of the method: as §2
[11] = system: HT-29; assay: Growth inhibition of human HT-29 cells at 10 uM after 48 hrs by coulter counter analysis; settings: HT-29, 48 h, read-out: GI; summary of the method: as §1
[12] = system: MCF7; assay: Growth inhibition of human MCF7 cells at 10 uM after 48 hrs by coulter counter analysis; settings: MCF7, 48 h, read-out: GI; summary of the method: as §1
[13] = system: SK-MEL-5; assay: Growth inhibition of human SK-MEL-5 cells at 10 uM after 48 hrs by coulter counter analysis; settings: SK-MEL-5, 48 h, read-out: GI; summary of the method: as §1
[14] = system: KM12; assay: Growth inhibition of human KM12 cells at 10 uM after 48 hrs by coulter counter analysis; settings: KM12, 48 h, read-out: GI; summary of the method: as §1
[15] = system: HL-60(TB); assay: Growth inhibition of human HL-60(TB) cells at 10 uM after 48 hrs by coulter counter analysis; settings: HL-60, 48 h, read-out: GI
Summary of the method: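 Cells grown in RPMI 1640 with 10% FBS. Compound was dissolved in DMSO and diluted in PBS (under 1% DMSO final), then added in duplicate wells to culture at 6 × 10⁴ cells/ml. PBS/DMSO vehicle controls were included. Incubated at 37 °C, humidified 5% CO₂, for 48 h. Cells were diluted 10-fold in saline and Coulter-counted. Single-dose NCI-60 screen, read as percent growth inhibition.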

[16] = system: SF-295; assay: Growth inhibition of human SF295 cells at 10 uM after 48 hrs by coulter counter analysis; settings: SF-295, 48 h, read-out: GI; summary of the method: as §1
[17] = system: DU-145; assay: Growth inhibition of human DU145 cells at 10 uM after 48 hrs by coulter counter analysis; settings: DU-145, 48 h, read-out: GI; summary of the method: as §1
[18] = system: SK-MEL-2; assay: Growth inhibition of human SK-MEL-2 cells at 10 uM after 48 hrs by coulter counter analysis; settings: SK-MEL-2, 48 h, read-out: GI; summary of the method: as §1
[19] = system: MOLT-4; assay: Growth inhibition of human MOLT4 cells at 10 uM after 48 hrs by coulter counter analysis; settings: MOLT-4, 48 h, read-out: GI; summary of the method: as §1
[20] = system: SR; assay: Growth inhibition of human SR cells at 10 uM after 48 hrs by coulter counter analysis; settings: read-out: GI; summary of the method: as §2
[21] = system: U-251; assay: Growth inhibition of human U251 cells at 10 uM after 48 hrs by coulter counter analysis; settings: U-251, 48 h, read-out: GI; summary of the method: as §2
[22] = system: HCT-116; assay: Growth inhibition of human HCT116 cells at 10 uM after 48 hrs by coulter counter analysis; settings: HCT-116, 48 h, read-out: GI; summary of the method: as §1
[23] = system: A549; assay: Growth inhibition of human A549/ATCC cells at 10 uM after 48 hrs by coulter counter analysis; settings: A549, 48 h, read-out: GI; summary of the method: as §1
[24] = system: NCI-H322M; assay: Growth inhibition of human NCI-H322M cells at 10 uM after 48 hrs by coulter counter analysis; settings: read-out: GI; summary of the method: as §1
[25] = system: OVCAR-4; assay: Growth inhibition of human OVCAR4 cells at 10 uM after 48 hrs by coulter counter analysis; settings: OVCAR-4, 48 h, read-out: GI; summary of the method: as §1
[26] = system: HCC 2998; assay: Growth inhibition of human HCC2998 cells at 10 uM after 48 hrs by coulter counter analysis; settings: HCC 2998, 48 h, read-out: GI; summary of the method: as §1
[27] = system: M14; assay: Growth inhibition of human M14 cells at 10 uM after 48 hrs by coulter counter analysis; settings: M14, 48 h, read-out: GI; summary of the method: as §1
[28] = system: PC-3; assay: Growth inhibition of human PC3 cells at 10 uM after 48 hrs by coulter counter analysis; settings: PC-3, 48 h, read-out: GI; summary of the method: as §1
[29] = system: A498; assay: Growth inhibition of human A498 cells at 10 uM after 48 hrs by coulter counter analysis; settings: A498, 48 h, read-out: GI; summary of the method: as §1
[30] = system: CCRF-CEM; assay: Growth inhibition of human CCRF-CEM cells at 10 uM after 48 hrs by coulter counter analysis; settings: read-out: GI; summary of the method: as §1
[31] = system: NCI-H460; assay: Growth inhibition of human NCI-H460 cells at 10 uM after 48 hrs by coulter counter analysis; settings: NCI-H460, 48 h, read-out: GI; summary of the method: as §1
[32] = system: HOP-92; assay: Growth inhibition of human HOP92 cells at 10 uM after 48 hrs by coulter counter analysis; settings: HOP-92, 48 h, read-out: GI; summary of the method: as §1
[33] = system: SF-539; assay: Growth inhibition of human SF539 cells at 10 uM after 48 hrs by coulter counter analysis; settings: SF-539, 48 h, read-out: GI; summary of the method: as §1
[34] = system: SNB-75; assay: Growth inhibition of human SNB75 cells at 10 uM after 48 hrs by coulter counter analysis; settings: SNB-75, 48 h, read-out: GI; summary of the method: as §2

SMILES | inhibition of growth at 10 µM [1] | inhibition of growth at 10 µM [2] | inhibition of growth at 10 µM [3] | inhibition of growth at 10 µM [4] | inhibition of growth at 10 µM [5] | inhibition of growth at 10 µM [6] | inhibition of growth at 10 µM [7] | inhibition of growth at 10 µM [8] | inhibition of growth at 10 µM [9] | inhibition of growth at 10 µM [10] | inhibition of growth at 10 µM [11] | inhibition of growth at 10 µM [12] | inhibition of growth at 10 µM [13] | inhibition of growth at 10 µM [14] | inhibition of growth at 10 µM [15] | inhibition of growth at 10 µM [16] | inhibition of growth at 10 µM [17] | inhibition of growth at 10 µM [18] | inhibition of growth at 10 µM [19] | inhibition of growth at 10 µM [20] | also measured
O=C(CCN1CCN(c2ccccc2)CC1)Nc1nc(-c2ccccc2)cs1 | 32.6% | 10.9% | 16.4% | 16.8% | 33.2% | 11.8% | 68.9% | 31.4% | 20.6% | 20.4% | < 10% | 12.7% | 52.5% | 10.7% | < 10% | 13.6% | 18.2% | < 10% | 37.9% | 19.9% | inhibition of growth at 10 µM [21]: 15.6%; inhibition of growth at 10 µM [22]: 41.7%; inhibition of growth at 10 µM [23]: 17.9%; inhibition of growth at 10 µM [24]: 13%; inhibition of growth at 10 µM [25]: 36.2%; inhibition of growth at 10 µM [26]: < 10%; inhibition of growth at 10 µM [27]: < 10%; inhibition of growth at 10 µM [28]: 28.3%; inhibition of growth at 10 µM [29]: 67.5%; inhibition of growth at 10 µM [30]: 31.4%; inhibition of growth at 10 µM [31]: 11.3%; inhibition of growth at 10 µM [32]: 59.6%; inhibition of growth at 10 µM [33]: 15.4%; inhibition of growth at 10 µM [34]: 28.6%
CCOC(=O)c1sc(NC(=O)C(C)N2CCCCC2)nc1C (stereo not drawn) | < 10% | < 10% | < 10% | < 10% | < 10% | < 10% | 13.4% | < 10% | < 10% | < 10% | < 10% | < 10% | < 10% | < 10% | < 10% | < 10% | < 10% | < 10% | < 10% | < 10% | inhibition of growth at 10 µM [21]: < 10%; inhibition of growth at 10 µM [22]: < 10%; inhibition of growth at 10 µM [23]: < 10%; inhibition of growth at 10 µM [24]: < 10%; inhibition of growth at 10 µM [25]: < 10%; inhibition of growth at 10 µM [26]: < 10%; inhibition of growth at 10 µM [27]: < 10%; inhibition of growth at 10 µM [28]: < 10%; inhibition of growth at 10 µM [29]: < 10%; inhibition of growth at 10 µM [30]: < 10%; inhibition of growth at 10 µM [31]: < 10%; inhibition of growth at 10 µM [32]: < 10%; inhibition of growth at 10 µM [33]: < 10%; inhibition of growth at 10 µM [34]: < 10%
